Assay outcomes: PubChem BioAssay, several laboratories
Sampled rows, rich in hits. Any-hit rate of the full collection: about 3.4%.
p97 ATPase inh – inhibitors of human p97 ATPase, primary screen, biochemical; Transitional endoplasmic reticulum ATPase (Homo sapiens), P55072; recombinant p97 ATPase, Kinase-Glo ATP luminescence, 3 h; inhibition, % at 8 µM; actives 0.42% (n = 220,000); in the data active = inhibition above about 15%;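 also: 0% = DMSO vehicle and 100% = wells lacking enzyme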
Cl transport mod – KCC2 cotransporter modulators, thallium flux, primary screen, cell-based, HEK293 KCC2, FluoZin-2 fluorescence, MLSMR; actives 2.2% (n = 190,000); Solute carrier family 12 member 5 (Homo sapiens), Q9H2X9; B-score of Tl+ flux slope (higher = more flux/activation; lower = inhibition) at 10 µM; KCC2 cells, thallium flux FluoZin-2 fluorescence;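 active = thallium flux slope and its plate-corrected score both differing from the plate sample mean at a set confidence after two filtering rounds, in either direction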;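 also: slope of fluorescence scaled to starting intensity during 10 to 20 s after thallium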
Target sequence (Q9H2X9 whole entry, looked up): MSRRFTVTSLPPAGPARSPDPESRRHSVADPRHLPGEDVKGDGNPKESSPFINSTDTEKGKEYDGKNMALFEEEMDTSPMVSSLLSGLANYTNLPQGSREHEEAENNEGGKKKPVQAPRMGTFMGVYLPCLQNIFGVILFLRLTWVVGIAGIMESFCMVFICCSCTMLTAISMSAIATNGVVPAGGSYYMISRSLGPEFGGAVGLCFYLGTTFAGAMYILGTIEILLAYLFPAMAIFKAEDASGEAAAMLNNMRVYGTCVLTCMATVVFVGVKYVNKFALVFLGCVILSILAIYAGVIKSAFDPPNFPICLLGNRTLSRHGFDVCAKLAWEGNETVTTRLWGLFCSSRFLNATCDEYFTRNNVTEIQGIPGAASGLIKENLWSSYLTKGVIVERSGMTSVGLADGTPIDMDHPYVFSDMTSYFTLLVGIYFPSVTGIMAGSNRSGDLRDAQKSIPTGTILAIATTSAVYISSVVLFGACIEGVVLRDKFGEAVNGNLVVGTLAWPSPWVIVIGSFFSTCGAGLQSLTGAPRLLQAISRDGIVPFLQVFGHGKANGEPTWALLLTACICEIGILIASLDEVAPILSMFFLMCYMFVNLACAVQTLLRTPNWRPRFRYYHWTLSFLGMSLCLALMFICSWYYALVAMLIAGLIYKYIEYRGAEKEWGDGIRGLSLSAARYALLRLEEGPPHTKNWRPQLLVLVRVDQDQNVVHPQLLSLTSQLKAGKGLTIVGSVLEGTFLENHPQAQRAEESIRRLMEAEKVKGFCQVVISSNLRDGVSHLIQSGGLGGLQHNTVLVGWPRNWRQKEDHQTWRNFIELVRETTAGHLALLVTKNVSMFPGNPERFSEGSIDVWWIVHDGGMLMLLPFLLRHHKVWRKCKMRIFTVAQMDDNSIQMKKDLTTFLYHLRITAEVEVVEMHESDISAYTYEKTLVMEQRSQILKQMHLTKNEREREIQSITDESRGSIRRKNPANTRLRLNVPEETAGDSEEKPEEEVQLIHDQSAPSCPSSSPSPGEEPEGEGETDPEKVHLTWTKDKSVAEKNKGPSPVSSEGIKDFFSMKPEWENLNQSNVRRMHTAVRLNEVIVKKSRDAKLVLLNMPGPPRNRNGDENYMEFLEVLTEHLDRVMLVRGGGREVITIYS
ROMK primary – ROMK potassium channel modulators, primary screen, cell-based, thallium flux, MLSMR library. ATP-sensitive inward rectifier potassium channel 1 (Homo sapiens), P48048. B-score at 10 µM. Tet-inducible ROMK, thallium flux fluorescence; actives lie on both sides. actives 2% (n = 130,000);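 active = signal ratio slope over the read window, or its plate-corrected B-score, at least 3 SD from the plate mean, either direction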;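 also: B-score of the F/F0 ratio slope over 7 to 12 s after thallium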
DTT redox prof – compounds producing H2O2 with reducing agent – biochemical, NIH compound library profiling, artefact control for MLSCN library redox annotation, primary screen; actives 0.03% (n = 200,000); DTT-dependent redox cycling H2O2, phenol red/HRP absorbance; 100% = 100 µM peroxide control, 0% = buffer; AID 878, 2007; activation, % at 10 µM;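 active = activation of at least 50% relative to the plate's high and low controls in the primary single-dose screen; inactive = activation below 50%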;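 also: compound incubated with DTT at 0.8 mM final as the reducing agent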
MDM2 E3 inh – MDM2-luciferase reporter signal enhancers, primary screen, MDM2 E3 ligase inhibitor project, cell-based, luminescence, 1536-well. E3 ubiquitin-protein ligase Mdm2 (Homo sapiens), Q00987. cell-based MDM2 ubiquitination luciferase reporter, 2 h; 0 = plate control, 100 = twice control, blank-subtracted. actives 0.11% (n = 210,000). signal enhancement, % at 5 µM;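 active = signal enhancement of 30% or more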;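 also: luminescence tracks abundance of the self-degrading MDM2-luciferase fusion protein; higher signal means inhibition of MDM2 E3 ligase activity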
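Assay system: stable mammalian line carrying autodegrading MDM2–luciferase fusion reporter; Input: 2000 cells in each well; Compound dosing: single-point 5 µM; Schedule: 2 h compound exposure at 37 °C; Signal: SteadyLite luciferase luminescence after 15 min room-temperature reagent incubation; Evaluation: % luminescence enhancement versus blank-corrected plate control mean; Benchmarks: plate controls and plate blanks.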
PKD1 inh – inhibitors of human PKD1 kinase, biochemical, fluorescence polarization. Serine/threonine-protein kinase D1 (Homo sapiens), Q15139. inhibition, % (test concentration not listed). AID 797, 2007. actives 0.056% (n = 200,000). PKD1 kinase fluorescence polarization assay; in the data active = inhibition above about 50%
KCC2 secondary – KCC2 modulators in sodium-free buffer, confirmation, cell-based, HEK293 KCC2, thallium flux, secondary assay | shares compounds with Cl transport mod | FluoZin2 fluorescence; hits give high values | normalised thallium flux (F/F0 slope) at 10 µM | actives 15% (n = 3,700);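 active = thallium flux slope above the same plate's solvent-only control mean plus 3 SD; inconclusive = the two replicate wells disagree; inactive = no significant difference from solvent-only control wells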
KCC2 bumet counter – thallium flux persisting under bumetanide in KCC2 cells, confirmation, counter-screen for KCC2 modulator project, cell-based, HEK293 KCC2, FluoZin2, secondary assay 3; shares compounds with Cl transport mod; HEK293-KCC2 + bumetanide/ouabain; hits give high values; normalized thallium flux at 10 µM; actives 49% (n = 3,700);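 active = thallium entry rate above the same plate's blocked-transporter control wells by more than 3 SD; inconclusive = the two repeat wells disagree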;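 also: raw slope of fluorescence over initial fluorescence between 10 and 20 s after thallium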
KCC2 sec2 – KCC2 modulators without ouabain present, confirmation, cell-based, HEK293 KCC2, thallium flux, FluoZin2, secondary assay 2; shares compounds with Cl transport mod; thallium flux FluoZin2 fluorescence; actives lie on both sides; F/F0 rise rate, 10–20 s post-thallium; normalized thallium flux at 10 µM; actives 23% (n = 3,700);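 active = thallium flux slope more than 3 SD above or below the plate's solvent-only control mean, mostly below; inconclusive = the two repeat wells disagreed; inactive = no significant shift from solvent-only controls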;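 also: raw slope with 0.1% DMSO as baseline and bumetanide as block control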
HEK counter1 – thallium flux modulation in parental HEK cells, confirmation, counter-screen for KCC2 modulator project, cell-based, counterscreen 1; shares compounds with Cl transport mod; HEK293 parental cells, thallium flux FluoZin2, ouabain; baseline-ratio fluorescence slope, 10–20 s after thallium; thallium flux rate (normalised fluorescence) at 10 µM; actives 46% (n = 3,700); AID 1716, 2009;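 active = thallium flux rate significantly above the same plate's solvent-only control wells, beyond their mean plus 3 SD; inconclusive = the two replicate wells gave conflicting results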
KCC2 retest ouab – KCC2 inhibitors and activators, ouabain retest, confirmation, HEK-KCC2 cells; raw Tl+ flux slope (below DMSO = inhibition, above = activation) at 10 µM; shares compounds with Cl transport mod; actives 48% (n = 3,700); HEK293-KCC2, thallium flux FluoZin2 fluorescence; bidirectional: low = inhibitor, high = activator;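 active = thallium flux slope beyond 3 SD from same-plate DMSO control mean in most replicates, usually higher, sometimes lower; inconclusive = repeat tests gave conflicting results; inactive = no significant difference from controls in most replicates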;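 also: slope of initial-normalized fluorescence between seconds 10 and 20 after thallium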
HEK293 Tl flux2 – native HEK Tl+ uptake effects, second counter-screen – HEK cells, counterscreen 2, counter-screen for KCC2 modulator project, confirmation. shares compounds with Cl transport mod. actives 33% (n = 3,700). AID 1718, 2009. HEK293 parental, thallium flux FluoZin-2 fluorescence slope. thallium flux slope at 10 µM;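 active = thallium flux slope above the same plate's solvent-control mean plus 3 SD in both duplicate wells; inconclusive = duplicate wells that disagreed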;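 also: run without ouabain in cells lacking the KCC2 cotransporter; slope of fluorescence scaled to its starting value between 10 and 20 s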
Starred values were filed as active, the others as inactive.

NC(=O)C1CCN(CC(=O)Nc2ccccc2Sc2ccc(Cl)cc2)CC1 was read as p97 ATPase inh -3.4, Cl transport mod 0.243, DTT redox prof 0.2, MDM2 E3 inh -2.1 and PKD1 inh -2.4.
`N#Cc1cc2ccccc2nc1SCc1cccnc1` gave p97 ATPase inh 5.7, Cl transport mod -0.013, DTT redox prof -0.4, MDM2 E3 inh -2.9 and PKD1 inh 1.9.
CCn1c(=O)n(CC(=O)Nc2cccc(OC)c2)c(=O)c2ccccc21 was read as p97 ATPase inh 3.5, Cl transport mod 0.351, ROMK primary -0.208, DTT redox prof -1.6, MDM2 E3 inh 10.5 and PKD1 inh -15.8.
For CCn1c(CNc2ccccc2Cl)nnc1SCC(=O)OC1CCCCC1 the results were p97 ATPase inh -6.5, Cl transport mod -0.741, ROMK primary -3.01, DTT redox prof 1.2, MDM2 E3 inh -15.0 and PKD1 inh -16.6.
CC12CCC(C(=O)Nc3nc4ccc(Br)cc4s3)(OC1=O)C2(C)C (stereo not given) was read as p97 ATPase inh -6.7, Cl transport mod 9.69*, ROMK primary 0.166, DTT redox prof -0.1, MDM2 E3 inh -34.8, PKD1 inh 2.2, KCC2 secondary 0.0052, KCC2 bumet counter 0.04*, KCC2 sec2 inconclusive, HEK counter1 0.0166*, KCC2 retest ouab 0.0349* and HEK293 Tl flux2 0.0216*.
For O=C(O)c1ccccc1-c1ccccc1C(=O)Nc1ccc(-c2nc3cc(Cl)ccc3o2)cc1 the results were p97 ATPase inh 1.6, Cl transport mod -3.66*, MDM2 E3 inh -3.0, KCC2 secondary 0.00751, KCC2 bumet counter 0.00484, KCC2 sec2 0.019*, HEK counter1 0.00767, KCC2 retest ouab 0.0118* and HEK293 Tl flux2 0.0105.
Screening C/C(=N\NC(=O)c1ccco1)c1cc2ccccc2o1 returned p97 ATPase inh 0.8, Cl transport mod 1.68, ROMK primary 0.0169, DTT redox prof -1.1, MDM2 E3 inh -8.7 and PKD1 inh 4.4.
